# Measurements taken from ChEMBL document CHEMBL4513216, “Probing the Open Global Health Chemical Diversity Library for Multistage-Active Starting Points for Next-Generation Antimalarials” (ACS Infect Dis, 2020).
# Test: Toxicity liver stage against HepG2, at 10uM
# Assay type: cell-based
# Parameters: test concentration 10 uM, cell line HepG2-A16-CD81EGFP
# Conditions: human, HepG2-A16-CD81EGFP cells; read-out: INHIBITION
# How it was run: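 Uninfected HepG2-A16-CD81EGFP cells, 3 × 10^3 per well, 1536-well, plated on prespotted compound at 10 μM final, parasite-free screening media added to match infected plates; puromycin 10 μM positive, DMSO 0.5% negative; run in parallel with 48 h PbLuc assay at 37 °C, 5% CO2; viability by CellTiter-Glo luminescence, normalized to controls.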
row,SMILES,cytotoxicity at 10 µM [%]
1,CC(=O)NCCCSC1CCCN(c2ccccc2F)C1=O (stereo unspecified),-0.906
2,O=C([C@@H]1COC[C@H]2CN(C3CCCC3)C[C@H]21)N1CCCO1,-0.262
3,CN(C)C(=O)[C@H]1CCS(=O)(=O)[C@@H]2CN(c3ncc(F)cn3)C[C@H]12,-100
4,CC(C)(NCC(=O)NCC(F)(F)F)c1ccc2c(c1)OCCO2,-8.23
5,COCCC(=O)N1CCC(c2cc3ncc(C)nc3[nH]2)CC1,-8.86
6,CCS(=O)(=O)CCNc1nc(C2CCCC2)nc2c1cnn2C,9.35
7,COCC1CN(Cc2ccc(OC)cc2)Cc2nn(C)cc21 (stereo unspecified),0.976
8,CC(C)(C)c1cnc(CN2CCC(c3ccnn3CCO)CC2)o1,-3.15
9,Cc1nccn1-c1cc(CNS(=O)(=O)N2CCCC(C)C2)ccn1 (stereo unspecified),-2.42
10,c1ccc2cc(OCCCN3CCn4c(nnc4C4CC4)C3)ccc2c1,-11.3
11,Cn1cccc1C(=O)NCc1cn2c(n1)CN(Cc1cccnc1)CC2,-113
12,O=C(C(CNCc1ccncc1)c1ccccc1)N1CCOCC1 (stereo unspecified),-19
13,Cc1cccnc1CN1CCN(C(=O)[C@@]23CNC[C@@H]2CN(C)C3)CC1,2.3
14,COc1ccc2[nH]nc(CN3CCC(C(C)N4CCCC4)CC3)c2c1 (stereo unspecified),-4.13
15,COc1ccc(C)cc1CNC(=O)C1=NN(c2ccccc2)C(=O)CN1,12.8
16,Cc1ccccc1C(CNc1ncnc2c1CCNCC2)N(C)C (stereo unspecified),21.5
17,CN(c1cccc2ccccc12)S(=O)(=O)c1cc(C(=O)O)cs1,-2.88
18,CN1CC(c2ccccc2)CC2(CCN(CC(=O)N(C)C)CC2)C1 (stereo unspecified),-12.5
19,O=C(CCc1ccc(F)c(F)c1)N1CCCCC1Cn1cccn1 (stereo unspecified),-8.01
20,CN(C)C(=O)CN1CCOCC2(CCN(CC3CCOCC3)CC2)C1,8.55
21,CC(c1ccco1)N(C(=O)c1cc2c([nH]c1=O)CCCC2=O)C1CC1 (stereo unspecified),-3.21
22,CCc1noc(CNc2c(F)cccc2-n2cccn2)n1,-5.14
23,Cc1nnc(C2CCN(c3ccccc3)CC2)o1,8.84

row,SMILES,cytotoxicity at 10 µM [%]
1,CC(C)(C)OC(=O)NC1(c2noc(-c3ccoc3)n2)CCC1,3.12
2,CC(C)c1noc(CN(Cc2cccs2)C2CC2)n1,-9.15
3,CC(C)CNC(=O)C1(Cc2ccccc2-c2cccs2)CCNC1 (stereo unspecified),-31.2
4,CCc1noc(C2CCCCN2C(=O)c2ccn(C3CCCC3)n2)n1 (stereo unspecified),11.8
5,Cc1nn(C)c2c(N3CCN(C(=O)NC4CCCCC4)CC3)ncnc12,9.09
6,CCOC(=O)C1(NCC(=O)Nc2cc(C)ccc2OC)CCCC1,6.9
7,Cc1n[nH]cc1CNC(C(=O)N1CCCCC1)c1ccccc1 (stereo unspecified),8.37
8,CCOC(=O)N1CCC(NC(=O)Nc2cccnc2OCC)CC1,-31.9
9,CC(C)c1nc2n(n1)CC(NCc1nnc(-c3ccco3)o1)CC2 (stereo unspecified),-9.78
10,Cc1noc(C)c1C(C)NC(=O)N1CCN(c2cccs2)CC1 (stereo unspecified),6.43
11,C[C@@]1(O)CCN(Cc2cc[nH]n2)C[C@H]1Oc1cccc(F)c1,-6.86
12,CN(C)C[C@@H]1CN(C(=O)Cc2ccccc2)C[C@@H]1CO,-1.07
13,COCCN1CCCC(c2ccnc3c(C(N)=O)cnn23)C1 (stereo unspecified),2.05
14,CCc1nc(C2CCCN(C(=O)c3cccnc3O)C2)no1 (stereo unspecified),-3.54
15,OC1(CNCCc2nc3c(s2)CCCC3)CCNC1 (stereo unspecified),1.44
16,CCc1cc(CN(C)C(=O)C2CC(=O)N(c3cccc(O)c3)C2)on1 (stereo unspecified),-1.72
17,COCCOc1ncccc1C(=O)N(C)c1ccc(OC)nc1,-44.4
18,CCc1n[nH]c(C2CN(C(=O)c3ccc4c(c3)CCCC4)CCO2)n1 (stereo unspecified),-16.1
19,Cc1ccc(C)c(OCCNC(=O)C2CCOC2)c1 (stereo unspecified),-2.73
20,CC1CCN(C(=O)c2ccn(COc3ccc(F)cc3)n2)CC1,-9.38
21,O=C(Cn1ccc2ccc(Cl)cc21)NCc1ccc(C(=O)O)cc1,7.91
22,c1cc(CCN2CCC(NCc3ccsc3)CC2)ccn1,-11
23,O=C(c1ccc(Br)o1)N1CCN(Cc2ccc(F)cc2)CC1,9.08

row,SMILES,cytotoxicity at 10 µM [%]
1,O=C(Cc1ccc2c(c1)OCCO2)NC1CCN(CC(F)F)CC1,-9.86
2,CC(=O)Nc1nc(C(=O)NCc2ccc(N3CCCCCC3)nc2)cs1,4.74
3,Cn1cc(CN2CCCN(CCCc3ccccc3)CC2)cn1,-50.8
4,c1cc(CN2CCCn3nnc(COCC4CC4)c3C2)ccn1,-113
5,Cc1cncc(C2CCCN2CC(N)=O)n1 (stereo unspecified),-5.3
6,Fc1cccc(N2CCCC3(CN(Cc4cccnc4)CCO3)C2)c1 (stereo unspecified),-78.2
7,COc1ccc(NC(=O)Cn2nc(C)c(C)cc2=O)cc1OC,-20.4
8,O=C1CC2(CCSC2)C(=O)N1Cc1coc(-c2ccc(F)cc2)n1 (stereo unspecified),6.88
9,CC(C)CCN1CC2(CCCN(C(=O)NCc3cccs3)C2)CCC1=O (stereo unspecified),-11.9
10,O=C1CCSCC(C(=O)N2CCOCC2)N1 (stereo unspecified),-11.3
11,Cc1cc(C)n(C2CCCN(C(=O)Cc3cccc(F)c3)C2)n1 (stereo unspecified),-8.09
12,Cc1noc(C)c1CCN1CCCC1c1nc2cc(F)ccc2[nH]1 (stereo unspecified),9.3
13,CN1CCN(C2COC3(CCN(Cc4ccc(F)cc4)CC3)C2)CC1 (stereo unspecified),-97.4
14,Cc1ccc2[nH]c([C@H]3CCN(CC4CCCCC4)C3)nc2c1,-3.45
15,O=C(CN1CCCC1)N1CCCC1c1nc(O)cc(-c2ccccn2)n1 (stereo unspecified),-10.7
16,O=C(CCN1CCCCO1)NCc1cn2c(n1)SCC2,6.49
17,Cc1ccc(OCCN(C)C(=O)CCCN2CCCC2=O)c(C)c1,-8.38
18,Cc1cccc(CN2CCCC(c3nccs3)C2)n1 (stereo unspecified),8.38
19,CC=C(C)C(=O)NS(=O)(=O)c1ccc(C(F)(F)F)cc1,3.12
20,CN(C)S(=O)(=O)N1CC[C@]2(O)CCN(Cc3cc(F)cc(F)c3)C[C@@H]2C1,-0.757
21,Cc1cnn(C2CN(CC(=O)Nc3cccnc3)C2)c1,-8.11
22,CCN(CC)c1ncccc1CNCc1ccc(-c2ccn[nH]2)s1,6.43
23,O=C(NCC(O)c1cccs1)c1ccco1 (stereo unspecified),-14.7

row,SMILES,cytotoxicity at 10 µM [%]
1,O=c1[nH]nc(CCCN2CCOCC2)n1-c1ccc(F)cc1F,4.54
2,Cc1ccc([C@@H]2CN(C(=O)c3csc(C)n3)C[C@H]2NC(=O)C2CC2)cc1,-5.99
3,Cc1ccc(-c2noc(CN3CCOC(Cn4cccn4)C3)n2)cc1 (stereo unspecified),-5.98
4,CC(C)C(c1cccnc1)N(C)C(=O)Cc1ccc(O)cc1 (stereo unspecified),-1.03
5,COc1cccc(-c2n[nH]cc2C(=O)NC(C)CC(=O)O)c1 (stereo unspecified),-8.91
6,O=C(NCc1nnc2n1CCC2)c1ccc(C2CCCO2)s1 (stereo unspecified),-12.4
7,CC(C)c1nccn1C(C)C(=O)NC1CCOCC1 (stereo unspecified),-2.07
8,Cc1cnc(N2CCOC3(CCCN(C(=O)C(C)C)C3)C2)nc1 (stereo unspecified),10.9
9,CC(Cc1ccco1)NC(=O)Nc1ccc(N2CCOCC2)nc1 (stereo unspecified),0.813
10,O=C(CN1CCCS1(=O)=O)NCCOc1ccc2c(c1)CCC2,-2.5
11,CC(=O)Nc1ccc(Oc2ccc3c(c2)OCO3)nc1,-8.6
12,CN(Cc1cc2cc(F)ccc2[nH]1)C(=O)C1CC(=O)N(C(C)(C)C)C1 (stereo unspecified),0.993
13,CC(C)(C)n1cc(CNC2CCN(C(=O)c3ccncc3)CC2)cn1,-6.72
14,O=C1CC(c2ccncc2)C2(CCN(C(=O)c3cccc(F)c3)CC2)N1 (stereo unspecified),-74.4
15,COc1cc(N2CCCn3cnc(COCCO)c3C2)ncn1,-3.61
16,CC(C)COc1cncc(N(C)C2CCN(c3ncccn3)CC2)n1,0.583
17,Cc1cc(C(=O)N2CC[C@H]3[C@H]2CCN3S(C)(=O)=O)c(C)o1,-83.1
18,CCc1ccc(NS(=O)(=O)c2cc3c(c(C(=O)O)c2)OCCO3)cc1,-13.9
19,COCc1noc(Cc2c(C)nn(C)c2C)n1,7
20,Cc1cnc(C)c(N2CCN(Cc3ccc(-c4cc[nH]n4)o3)CC2)n1,-5.01
21,Cc1ccccc1OCCCC(=O)N(C)CCC#N,2.33
22,CC(NCCn1c(=O)oc2ccccc21)c1ccccn1 (stereo unspecified),-7.1
23,NC(=O)NCC(=O)N1C[C@@H]2CC[C@H]1CN(Cc1ccccc1)C2,-13.4

row,SMILES,cytotoxicity at 10 µM [%]
1,Cn1[nH]c(C2CCCN(C(=O)CO)C2)cc1=O (stereo unspecified),2.01
2,Cc1cnc2n1CCN(C)C21CCN(CC2CC2)CC1,7.34
3,COc1ccc(C2CCCN2C(=O)c2ccnc(NC3CC3)c2)cc1 (stereo unspecified),3.07
4,N[C@@H]1c2ccccc2C2(CCN(C(=O)c3ccc(CO)o3)CC2)[C@H]1O,3.92
5,COCCN1C[C@@H]2CN(c3ncccn3)C[C@@H]2C1=O,-11.9
6,CO[C@@H]1CCN(c2nnc(C)s2)C[C@@H]1Cc1cccc(C)c1,11.8
7,O=C(c1ccncn1)N1CCC[C@]2(C[C@@H](OCC3CC3)CO2)C1,-78.9
8,CCN1CC(CN(C)Cc2nc(-c3ccc(F)cc3)oc2C)CC1=O (stereo unspecified),-2.22
9,CC(C)n1nc2c(cc1=O)CN(Cc1nc(-c3ccoc3)no1)CC2,10.2
10,CCCc1nnsc1C(=O)N1CCN(CC(O)c2ccco2)CC1 (stereo unspecified),-7.86
11,CNC(=O)c1cccnc1Oc1ccccc1,2.84
12,COc1cccc(CN2CCCCCC2c2cccs2)c1OC (stereo unspecified),8.29
13,CCc1nc(NCCn2cccn2)c2c(n1)c(C)nn2C,5.97
14,CCc1cccc(CC(=O)NC2CCN(C(=O)NC(C)(C)C)CC2)c1,-4.73
15,CC(C)n1cc(C(=O)NCCCc2csc(N)n2)cn1,-4.36
16,CNC(=O)c1cccc(CNC(C)c2cc(C)ccc2OC(F)F)c1 (stereo unspecified),20.2
17,COCC(=O)N1CCN(c2cc(-n3cccc3)nc(C)n2)CC1,-6.81
18,COCc1noc(Cc2cc(Cl)c3c(c2)OCCCO3)n1,0.583
19,COc1ccc(CC(=O)N2CCCC(c3cc(C)[nH]n3)C2)cc1 (stereo unspecified),-7.69
